ABHD5-PLIN5 inh – inhibitors of human ABHD5-perilipin-5 interaction; Q00G26+Q8WTS1; Split G. princeps luciferase complementation, luminescence, 4 h; inhibition, % at 4 µM; actives 0.78% (n = 360,000); AID 602281;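 active = inhibition above the mean inhibition across every tested compound plus 3 SD, cut at about 22% in these data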;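 note: 0% = DMSO only wells and the 100% control is not disclosed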
UPR XBP1 act – adaptive UPR (XBP1) activation | CHO-XBP1 luciferase reporter, IRE1-XBP1 UPR activation, luminescence; percent of tunicamycin response, DMSO as zero | activation, % at 20 µM | actives 0.33% (n = 330,000) | AID 463104;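 active = versus positive control, 20 µM dose yields 30% or more activation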;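 note: 100% = tunicamycin at 10 µg/mL and 0% = DMSO only wells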
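Material – CHO cell line with stable XBP1 luciferase reporter · Buffer or medium – F12 plus 10% FBS · Compound – single point, 20 µM final compound, 1% DMSO · Schedule – 16-18 h cell attachment at 37 °C, then 6 h compound exposure · Signal – Steady-Glo luminescence read · Benchmarks – high control tunicamycin 10 µg/mL final, low control DMSO vehicle only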
Granule exo inh – blocks lytic granule exocytosis; TALL-104 LAMP-1 surface exposure, flow cytometry; cells stimulated with thapsigargin and PMA; inhibition, % at 10 µM; actives 0.66% (n = 360,000); AID 651702;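 active = inhibition above about 55%, limit read from the data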
UPR CHOP act – apoptotic UPR (CHOP) activation; CHO-CHOP luciferase reporter, luminescence; percent of tunicamycin response over DMSO baseline; activation, % at 10 µM; actives 0.34% (n = 330,000); AID 449763;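 active = at 10 µM dose, activation of 40% or more, normalized to positive control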;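 note: 100% = tunicamycin at 10 µg/mL and 0% = DMSO alone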
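Material: CHO-CHOP cells, stable luciferase reporter of PERK-eIF2a-CHOP signalling; quantity: 500 reporter cells seeded per well; buffer or medium: F12 medium containing 10% fetal bovine serum; compound: one dose, 10 µM in 0.5% DMSO; incubation: 6 h compound treatment, 37 °C; measured by: Steady-Glo luciferase luminescence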
Mdm2 MdmX PPI – human Mdm2/MdmX binding inhibition. SaOS-2 split-luciferase Mdm2/MdmX complementation, luminescence. inhibition, % at 8 µM. actives 3% (n = 330,000);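 active = inhibition of at least 50% at 8 µM in the primary screen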
Numbers without * were called inactive. Compounds with a hit are over-represented: about 4% of the library has one in this group of screens.

How did Cc1ccc(-c2ccc(/C=N/NC(N)=S)o2)cc1 do in these assays?
ABHD5-PLIN5 inh: -4.0; UPR XBP1 act: 8.7; Granule exo inh: 103.1*; UPR CHOP act: 6.2; Mdm2 MdmX PPI: -3.8

What do the screens show for `CCCCCCCCOC(=O)c1c(CSC(=N)N)n(C)c2cc(Br)c(OC(C)=O)cc12`?
ABHD5-PLIN5 inh: 19.5; UPR XBP1 act: -7.9; Granule exo inh: 72.4*; UPR CHOP act: 0.0; Mdm2 MdmX PPI: -4.7

What do the screens show for `Cc1cc(C)cc(OC(=O)CN2C(=O)c3ccccc3C2=O)c1`?
ABHD5-PLIN5 inh: 2.1; UPR XBP1 act: -5.4; Granule exo inh: -0.3; UPR CHOP act: 1.1; Mdm2 MdmX PPI: 15.4

What do the screens show for `O=C(N/N=C/c1c[nH]c2ccccc12)C1COc2ccccc2O1` (centres undefined)?
ABHD5-PLIN5 inh: 2.4; UPR XBP1 act: 0.9; Granule exo inh: -0.4; UPR CHOP act: 1.2; Mdm2 MdmX PPI: 31.0

What do the screens show for `CCNc1ccc(Br)cc(C(=O)/C=C/c2c(Cl)cccc2Cl)c1=O`?
ABHD5-PLIN5 inh: 44.1*; UPR XBP1 act: 4.2; Granule exo inh: 77.5*; UPR CHOP act: 17.1; Mdm2 MdmX PPI: 26.3

How did COc1ccc(-c2ccc([C@H]3[C@H]4C=CC[C@@H](C)[C@@H]4C(=O)N3Cc3ccccc3)c(F)c2)cc1 do in these assays?
ABHD5-PLIN5 inh: -3.7; UPR XBP1 act: -0.4; Granule exo inh: -10.0; UPR CHOP act: -0.4; Mdm2 MdmX PPI: 30.1

Results for COc1ccc(/C=C(\C#N)C(=O)N2COCC2(C)C)cc1 ?
ABHD5-PLIN5 inh: 4.4; UPR XBP1 act: -1.2; Granule exo inh: 56.4*; UPR CHOP act: 2.4; Mdm2 MdmX PPI: -10.1

Results for COc1ccc(-c2cc(C(F)(F)F)n3ncc(C(=O)NCc4ccco4)c3n2)cc1 ?
ABHD5-PLIN5 inh: 22.9*; UPR XBP1 act: -4.0; Granule exo inh: -3.2; UPR CHOP act: -2.6; Mdm2 MdmX PPI: 25.3

What do the screens show for `O=C1C(Cl)=C(N2CCCCC2)C(=O)C(Cl)=C1c1cnc(N2CCCCC2)s1`?
ABHD5-PLIN5 inh: -4.8; UPR XBP1 act: -0.5; Granule exo inh: 2.1; UPR CHOP act: 127.6*; Mdm2 MdmX PPI: 31.3

Results for O=C(CSc1ncnc2scc(-c3ccccc3)c12)N1CCN(Cc2ccc3c(c2)OCO3)CC1 ?
ABHD5-PLIN5 inh: -2.3; UPR XBP1 act: 0.5; Granule exo inh: -2.9; UPR CHOP act: 0.9; Mdm2 MdmX PPI: 22.7

Results for Cc1ccc(CN2C3=NCCCN3c3ccccc32)cc1 ?
ABHD5-PLIN5 inh: 4.1; UPR XBP1 act: -1.3; Granule exo inh: -1.3; UPR CHOP act: -0.1; Mdm2 MdmX PPI: 21.4

Results for COc1cccc(C2C=C(c3ccc(OC)cc3OC)Nc3nnnn32)c1 (centres undefined) ?
ABHD5-PLIN5 inh: -1.0; UPR XBP1 act: 2.8; Granule exo inh: -5.0; UPR CHOP act: 0.9; Mdm2 MdmX PPI: 33.4

Results for O=C(NC1CC1)c1ccc(S(=O)(=O)NC2CCCCCC2)cc1 ?
ABHD5-PLIN5 inh: -2.3; UPR XBP1 act: -0.3; Granule exo inh: -1.1; UPR CHOP act: -2.3; Mdm2 MdmX PPI: 12.0

What do the screens show for `CC(C)(C)OC(=O)NCCOC(=O)c1[nH]cnc1C(=O)NCc1ccccc1`?
ABHD5-PLIN5 inh: -2.4; UPR XBP1 act: 0.4; Granule exo inh: -4.8; UPR CHOP act: -0.9; Mdm2 MdmX PPI: -0.3

How did CCn1c2ccccc2nc2cc3c(cc21)c(Cl)c(=O)c1ccccc13 do in these assays?
ABHD5-PLIN5 inh: -21.2; Granule exo inh: 118.6*

What do the screens show for `Cc1ccc2nc(N(CCCN(C)C)C(=O)CCc3ccccc3)sc2c1`?
ABHD5-PLIN5 inh: 22.0*; Granule exo inh: 7.1

Results for CCC(C)c1ccccc1NC(=O)COC(=O)c1ccc2[nH]c3c(c2c1)CCCC3 (centres undefined) ?
ABHD5-PLIN5 inh: -4.8; UPR XBP1 act: -2.0; Granule exo inh: 60.8*; UPR CHOP act: 1.0; Mdm2 MdmX PPI: 39.6

What do the screens show for `O=C(/C=C/c1ccccc1)NCC(=O)N/N=C/c1ccco1`?
ABHD5-PLIN5 inh: 8.0; UPR XBP1 act: -4.5; Granule exo inh: 76.2*; UPR CHOP act: 1.2; Mdm2 MdmX PPI: 5.7

What do the screens show for `O=C1CC(Sc2nnc(-c3ccccc3)o2)C(=O)N1c1ccccc1` (centres undefined)?
ABHD5-PLIN5 inh: 13.1; UPR XBP1 act: -5.6; Granule exo inh: 66.0*; UPR CHOP act: 15.3; Mdm2 MdmX PPI: 7.2

Results for CC(C)c1ccc(N=Cc2c(O)c3ccccc3oc2=O)cc1 ?
ABHD5-PLIN5 inh: -4.5; UPR XBP1 act: 12.9; Granule exo inh: 15.9; UPR CHOP act: 9.4; Mdm2 MdmX PPI: 19.2

What do the screens show for `Cc1ccc(C(=O)Nc2ccc(N3CCN(S(C)(=O)=O)CC3)cc2)cc1`?
ABHD5-PLIN5 inh: -2.4; UPR XBP1 act: -4.0; Granule exo inh: 0.0; UPR CHOP act: -0.1; Mdm2 MdmX PPI: 3.8

Results for O=C1c2ccccc2C(=O)c2c1cccc2N1CCCC1 ?
ABHD5-PLIN5 inh: 3.2; Granule exo inh: 5.4

How did COc1ccc(Br)cc1/C=N/NC(=O)c1nc(-c2ccccc2)n2c1CCCCC2 do in these assays?
ABHD5-PLIN5 inh: -2.4; UPR XBP1 act: 0.1; Granule exo inh: -0.8; UPR CHOP act: 4.1; Mdm2 MdmX PPI: 5.2

How did Cc1cccn2c(=O)c3cc(C(=O)NCc4ccco4)c(=N)n(CCc4ccccc4)c3nc12 do in these assays?
ABHD5-PLIN5 inh: 16.0; UPR XBP1 act: 0.2; Granule exo inh: -0.6; UPR CHOP act: 3.4; Mdm2 MdmX PPI: 11.3

Results for COc1ccc(C(=O)Nc2ccc(-c3ccc(C)o3)cc2)cc1S(=O)(=O)N1CCOCC1 ?
ABHD5-PLIN5 inh: 22.3*; UPR XBP1 act: 5.1; Granule exo inh: 72.4*; UPR CHOP act: 6.9; Mdm2 MdmX PPI: 4.8

How did Oc1cc(O)c(CN2CCOCC2)cc1CN1CCOCC1 do in these assays?
ABHD5-PLIN5 inh: 22.4*; Granule exo inh: -13.3

What do the screens show for `COC(=O)C1=CN(c2ccc(N3CCOCC3)cc2)C(N)=C(C#N)C1c1cccc(OC)c1OC` (centres undefined)?
ABHD5-PLIN5 inh: -7.7; Granule exo inh: -3.4

Results for CCOC(=O)c1c(NC(C)=O)sc2c1CCC(C=NCCCN(CC)CC)=C2Sc1ccccc1 ?
ABHD5-PLIN5 inh: 48.3*; UPR XBP1 act: 15.3; Granule exo inh: 21.6; UPR CHOP act: 28.9; Mdm2 MdmX PPI: 36.9
